Source: ChEMBL document CHEMBL2010673, “Structure-activity relationship of pyrrole based S-nitrosoglutathione reductase inhibitors: carboxamide modification” (Bioorg Med Chem Lett, 2012)
Activity calls are given as the source filed them. Unless noted, the rule behind the calls is not given here.

Columns and labels:
[1] = molecular target: D(1A) dopamine receptor (Homo sapiens) (UniProt P21728); assay: Inhibition of dopamine D1 receptor at 10 uM by radioligand displacement assay
Method in brief: (§1)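 Off-target panel: radioligand binding to each receptor, channel or transporter with test compound at 10 µM; activity reported as percent inhibition of specific binding. At least 6 control wells with or without vehicle per assay. Inhibition of 50% or greater counted as a positive response.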

[2] = molecular target: Endothelin-1 receptor (Homo sapiens) (UniProt P25101); assay: Inhibition of Eta receptor at 10 uM by radioligand displacement assay
Method in brief: (§2)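 Off-target radioligand binding panel. Test compound at 10 µM. Each assay had at least 6 control wells, with or without vehicle, for soluble compounds. Values are percent inhibition of radioligand binding. ≥50% inhibition was scored as a positive response.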

[3] = Inhibition of GABA receptor at 10 uM by radioligand displacement assay; method in brief: as §2
[4] = molecular target: Galanin receptor type 2 (Homo sapiens) (UniProt O43603); assay: Inhibition of GAL2 receptor at 10 uM by radioligand displacement assay; method in brief: as §2
[5] = molecular target: C-X-C chemokine receptor type 2 (Homo sapiens) (UniProt P25025); assay: Inhibition of CXCR2 receptor at 10 uM by radioligand displacement assay; method in brief: as §2
[6] = molecular target: C-C chemokine receptor type 1 (Homo sapiens) (UniProt P32246); assay: Inhibition of CCR1 receptor at 10 uM by radioligand displacement assay; method in brief: as §2
[7] = molecular target: Histamine H1 receptor (Homo sapiens) (UniProt P35367); assay: Inhibition of H1 receptor at 10 uM by radioligand displacement assay; method in brief: as §2
[8] = molecular target: Histamine H2 receptor (Homo sapiens) (UniProt P25021); assay: Inhibition of H2 receptor at 10 uM by radioligand displacement assay; method in brief: as §2
[9] = Inhibition of MT1 receptor at 10 uM by radioligand displacement assay; method in brief: as §2
[10] = molecular target: Muscarinic acetylcholine receptor M1 (Homo sapiens) (UniProt P11229); assay: Inhibition of M1 receptor at 10 uM by radioligand displacement assay; method in brief: as §2
[11] = molecular target: Muscarinic acetylcholine receptor M2 (Homo sapiens) (UniProt P08172); assay: Inhibition of M2 receptor at 10 uM by radioligand displacement assay; method in brief: as §2
[12] = molecular target: Muscarinic acetylcholine receptor M3 (Homo sapiens) (UniProt P20309); assay: Inhibition of M3 receptor at 10 uM by radioligand displacement assay; method in brief: as §2
[13] = molecular target: Substance-K receptor (Homo sapiens) (UniProt P21452); assay: Inhibition of NK2 receptor at 10 uM by radioligand displacement assay; method in brief: as §2
[14] = molecular target: Neuromedin-K receptor (Homo sapiens) (UniProt P29371); assay: Inhibition of NK3 receptor at 10 uM by radioligand displacement assay; method in brief: as §2
[15] = molecular target: Neuropeptide Y receptor type 1 (Homo sapiens) (UniProt P25929); assay: Inhibition of Y1 receptor at 10 uM by radioligand displacement assay; method in brief: as §2
[16] = molecular target: Neurotensin receptor type 1 (Homo sapiens) (UniProt P30989); assay: Inhibition of NTS1 receptor at 10 uM by radioligand displacement assay; method in brief: as §2
[17] = Inhibition of delta2 opioid receptor at 10 uM by radioligand displacement assay; method in brief: as §1
[18] = molecular target: Thromboxane A2 receptor (Homo sapiens) (UniProt P21731); assay: Inhibition of TP receptor at 10 uM by radioligand displacement assay; method in brief: as §2
[19] = molecular target: 5-hydroxytryptamine receptor 1A (Homo sapiens) (UniProt P08908); assay: Inhibition of 5HT1A receptor at 10 uM by radioligand displacement assay; method in brief: as §2
[20] = molecular target: 5-hydroxytryptamine receptor 2A (Homo sapiens) (UniProt P28223); assay: Inhibition of 5HT2A receptor at 10 uM by radioligand displacement assay; method in brief: as §2
[21] = molecular target: 5-hydroxytryptamine receptor 3A (Homo sapiens) (UniProt P46098); assay: Inhibition of 5HT3 receptor at 10 uM by radioligand displacement assay; method in brief: as §2
[22] = molecular target: 5-hydroxytryptamine receptor 5A (Homo sapiens) (UniProt P47898); assay: Inhibition of 5HT5A receptor at 10 uM by radioligand displacement assay; method in brief: as §2
[23] = molecular target: 5-hydroxytryptamine receptor 6 (Homo sapiens) (UniProt P50406); assay: Inhibition of 5HT6 receptor at 10 uM by radioligand displacement assay; method in brief: as §2
[24] = Inhibition of sst receptor at 10 uM by radioligand displacement assay; method in brief: as §1
[25] = molecular target: Vasoactive intestinal polypeptide receptor 1 (Homo sapiens) (UniProt P32241); assay: Inhibition of VPAC1 receptor at 10 uM by radioligand displacement assay; method in brief: as §2
[26] = molecular target: Vasopressin V1a receptor (Homo sapiens) (UniProt P37288); assay: Inhibition of V1a receptor at 10 uM by radioligand displacement assay; method in brief: as §2
[27] = Inhibition of L-type calcium channel at 10 uM by radioligand displacement assay; method in brief: as §2
[28] = Inhibition of Kv channel at 10 uM by radioligand displacement assay; method in brief: as §2
[29] = Inhibition of Small conductance calcium-activated potassium channel at 10 uM by radioligand displacement assay; method in brief: as §2
[30] = Inhibition of Sodium channel at 10 uM by radioligand displacement assay; method in brief: as §2
[31] = Inhibition of chloride channel at 10 uM by radioligand displacement assay; method in brief: as §1
[32] = molecular target: Sodium-dependent noradrenaline transporter (Homo sapiens) (UniProt P23975); assay: Inhibition of norepinephrine […] at 10 uM by radioligand displacement assay; method in brief: as §1
[33] = molecular target: Sodium-dependent serotonin transporter (Homo sapiens) (UniProt P31645); assay: Inhibition of 5HT transporter at 10 uM by radioligand displacement assay; method in brief: as §2
A549 = assay: Cytotoxicity against human A549 cells after 48 hrs by MTS assay; format: cell-based; conditions: A549, 48 h
[34] = Inhibition of Smt-tagged S-nitrosoglutathione reductase expressed in Escherichia coli using […] as substrate for 3 mins by spectrophotometric analysis; conditions: read-out: IC50
[35] = molecular target: Adenosine receptor A2a (Homo sapiens) (UniProt P29274); assay: Inhibition of adenosine A2a receptor at 10 uM by radioligand displacement assay; method in brief: as §2
[36] = Inhibition of alpha1 adrenergic receptor at 10 uM by radioligand displacement assay; method in brief: as §1
[37] = molecular target: Beta-1 adrenergic receptor (Homo sapiens) (UniProt P08588); assay: Inhibition of Beta1 adrenergic receptor at 10 uM by radioligand displacement assay; method in brief: as §2
[38] = molecular target: Beta-2 adrenergic receptor (Homo sapiens) (UniProt P07550); assay: Inhibition of Beta2 adrenergic receptor at 10 uM by radioligand displacement assay; method in brief: as §2
[39] = molecular target: Translocator protein (Homo sapiens) (UniProt P30536); assay: Inhibition of Benzodiazepine receptor at 10 uM by radioligand displacement assay; method in brief: as §2
[40] = molecular target: B2 bradykinin receptor (Homo sapiens) (UniProt P30411); assay: Inhibition of B2 receptor at 10 uM by radioligand displacement assay; method in brief: as §2
[41] = molecular target: Cannabinoid receptor 1 (Homo sapiens) (UniProt P21554); assay: Inhibition of CB1 receptor at 10 uM by radioligand displacement assay; method in brief: as §2
[42] = molecular target: Cholecystokinin receptor type A (Homo sapiens) (UniProt P32238); assay: Inhibition of CCK1 receptor at 10 uM by radioligand displacement assay; method in brief: as §2
Sequence of Cholecystokinin receptor type A (Homo sapiens) (P32238 whole entry): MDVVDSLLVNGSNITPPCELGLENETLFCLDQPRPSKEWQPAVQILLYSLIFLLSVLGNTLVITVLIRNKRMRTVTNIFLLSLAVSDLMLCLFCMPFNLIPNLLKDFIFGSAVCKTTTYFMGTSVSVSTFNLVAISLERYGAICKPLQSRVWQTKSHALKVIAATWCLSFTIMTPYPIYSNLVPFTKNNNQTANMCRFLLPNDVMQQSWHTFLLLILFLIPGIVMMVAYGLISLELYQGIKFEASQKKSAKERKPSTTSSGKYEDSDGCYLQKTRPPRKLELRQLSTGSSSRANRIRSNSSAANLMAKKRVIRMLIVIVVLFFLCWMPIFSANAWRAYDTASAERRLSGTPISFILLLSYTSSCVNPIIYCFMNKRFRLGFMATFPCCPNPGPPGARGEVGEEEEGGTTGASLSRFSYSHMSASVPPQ

Sequence of Muscarinic acetylcholine receptor M1 (Homo sapiens) (P11229 whole entry): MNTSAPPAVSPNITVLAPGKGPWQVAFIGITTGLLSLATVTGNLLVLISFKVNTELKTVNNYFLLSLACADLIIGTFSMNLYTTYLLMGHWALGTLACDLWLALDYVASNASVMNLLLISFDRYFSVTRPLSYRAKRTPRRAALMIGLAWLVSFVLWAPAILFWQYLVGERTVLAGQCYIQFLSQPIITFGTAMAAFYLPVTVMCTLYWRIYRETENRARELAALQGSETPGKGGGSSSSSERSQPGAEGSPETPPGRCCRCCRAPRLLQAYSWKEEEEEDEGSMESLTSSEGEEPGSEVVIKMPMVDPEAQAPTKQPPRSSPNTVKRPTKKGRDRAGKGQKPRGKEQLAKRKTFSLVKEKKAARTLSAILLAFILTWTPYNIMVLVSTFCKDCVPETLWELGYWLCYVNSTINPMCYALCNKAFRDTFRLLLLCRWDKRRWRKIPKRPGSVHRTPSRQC
Sequence of 5-hydroxytryptamine receptor 5A (Homo sapiens) (P47898 whole entry): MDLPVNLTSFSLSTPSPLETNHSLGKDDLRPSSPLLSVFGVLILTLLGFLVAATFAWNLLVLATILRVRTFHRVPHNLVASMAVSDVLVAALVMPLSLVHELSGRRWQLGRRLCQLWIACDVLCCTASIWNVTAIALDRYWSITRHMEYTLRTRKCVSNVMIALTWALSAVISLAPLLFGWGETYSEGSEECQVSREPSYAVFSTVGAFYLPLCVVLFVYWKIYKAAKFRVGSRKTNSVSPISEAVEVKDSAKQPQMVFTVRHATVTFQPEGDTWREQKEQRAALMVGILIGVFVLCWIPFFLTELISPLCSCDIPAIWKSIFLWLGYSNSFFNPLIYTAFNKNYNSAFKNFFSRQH
Sequence of Substance-K receptor (Homo sapiens) (P21452 whole entry): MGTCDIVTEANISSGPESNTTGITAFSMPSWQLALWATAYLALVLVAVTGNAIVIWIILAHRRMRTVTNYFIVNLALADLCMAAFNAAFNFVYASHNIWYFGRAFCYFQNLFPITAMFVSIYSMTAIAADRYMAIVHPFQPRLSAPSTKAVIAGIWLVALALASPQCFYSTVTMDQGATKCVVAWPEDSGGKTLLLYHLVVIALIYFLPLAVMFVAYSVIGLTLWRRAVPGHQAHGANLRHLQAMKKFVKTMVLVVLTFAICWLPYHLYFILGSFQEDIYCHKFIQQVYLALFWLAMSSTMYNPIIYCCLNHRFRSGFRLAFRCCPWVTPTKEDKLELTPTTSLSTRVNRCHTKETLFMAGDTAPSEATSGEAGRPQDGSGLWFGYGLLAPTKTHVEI
Sequence of Histamine H1 receptor (Homo sapiens) (P35367 whole entry): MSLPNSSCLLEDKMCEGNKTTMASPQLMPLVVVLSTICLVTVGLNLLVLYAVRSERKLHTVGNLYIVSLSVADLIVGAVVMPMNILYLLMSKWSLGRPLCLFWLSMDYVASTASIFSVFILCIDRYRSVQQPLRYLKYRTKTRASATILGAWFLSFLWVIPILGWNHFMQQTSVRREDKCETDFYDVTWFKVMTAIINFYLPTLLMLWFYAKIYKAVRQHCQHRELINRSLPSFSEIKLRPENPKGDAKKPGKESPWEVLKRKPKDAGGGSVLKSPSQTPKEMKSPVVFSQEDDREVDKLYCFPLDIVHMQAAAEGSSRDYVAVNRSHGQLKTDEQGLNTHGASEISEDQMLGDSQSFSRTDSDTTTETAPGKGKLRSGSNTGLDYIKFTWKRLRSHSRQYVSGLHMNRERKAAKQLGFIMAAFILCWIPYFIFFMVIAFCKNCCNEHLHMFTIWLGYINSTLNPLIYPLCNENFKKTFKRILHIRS
Sequence of Thromboxane A2 receptor (Homo sapiens) (P21731 whole entry): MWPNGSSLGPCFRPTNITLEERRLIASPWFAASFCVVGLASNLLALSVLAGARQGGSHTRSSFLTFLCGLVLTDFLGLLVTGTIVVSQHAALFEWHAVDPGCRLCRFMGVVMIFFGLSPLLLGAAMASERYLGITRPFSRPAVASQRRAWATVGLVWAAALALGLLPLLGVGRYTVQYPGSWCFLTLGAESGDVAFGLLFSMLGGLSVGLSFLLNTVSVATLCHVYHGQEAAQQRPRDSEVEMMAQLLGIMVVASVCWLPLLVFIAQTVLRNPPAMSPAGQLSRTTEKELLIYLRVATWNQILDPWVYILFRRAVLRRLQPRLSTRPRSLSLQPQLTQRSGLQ
Sequence of Cannabinoid receptor 1 (Homo sapiens) (P21554 whole entry): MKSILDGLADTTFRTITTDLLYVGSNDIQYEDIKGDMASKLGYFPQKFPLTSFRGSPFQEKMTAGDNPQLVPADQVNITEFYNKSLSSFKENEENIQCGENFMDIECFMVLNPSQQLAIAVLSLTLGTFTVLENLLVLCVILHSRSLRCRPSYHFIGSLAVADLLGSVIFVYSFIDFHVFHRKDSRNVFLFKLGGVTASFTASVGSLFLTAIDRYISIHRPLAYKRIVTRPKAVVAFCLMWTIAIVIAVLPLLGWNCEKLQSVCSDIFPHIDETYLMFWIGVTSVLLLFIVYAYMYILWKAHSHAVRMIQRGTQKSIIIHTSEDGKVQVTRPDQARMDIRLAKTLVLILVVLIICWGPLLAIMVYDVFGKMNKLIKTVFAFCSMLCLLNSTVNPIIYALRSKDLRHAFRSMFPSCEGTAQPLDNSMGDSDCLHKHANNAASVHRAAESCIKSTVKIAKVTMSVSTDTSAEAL
Sequence of C-C chemokine receptor type 1 (Homo sapiens) (P32246 whole entry): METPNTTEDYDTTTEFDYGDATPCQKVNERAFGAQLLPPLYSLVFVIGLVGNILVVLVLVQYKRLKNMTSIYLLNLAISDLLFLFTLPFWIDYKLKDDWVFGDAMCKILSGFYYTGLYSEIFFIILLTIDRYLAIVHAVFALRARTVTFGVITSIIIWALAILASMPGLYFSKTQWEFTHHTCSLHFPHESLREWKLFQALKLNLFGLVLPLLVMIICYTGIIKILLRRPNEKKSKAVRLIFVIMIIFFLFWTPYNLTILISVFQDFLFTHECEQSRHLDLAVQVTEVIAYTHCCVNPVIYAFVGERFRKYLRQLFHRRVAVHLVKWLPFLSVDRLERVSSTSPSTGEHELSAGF
Sequence of D(1A) dopamine receptor (Homo sapiens) (P21728 whole entry): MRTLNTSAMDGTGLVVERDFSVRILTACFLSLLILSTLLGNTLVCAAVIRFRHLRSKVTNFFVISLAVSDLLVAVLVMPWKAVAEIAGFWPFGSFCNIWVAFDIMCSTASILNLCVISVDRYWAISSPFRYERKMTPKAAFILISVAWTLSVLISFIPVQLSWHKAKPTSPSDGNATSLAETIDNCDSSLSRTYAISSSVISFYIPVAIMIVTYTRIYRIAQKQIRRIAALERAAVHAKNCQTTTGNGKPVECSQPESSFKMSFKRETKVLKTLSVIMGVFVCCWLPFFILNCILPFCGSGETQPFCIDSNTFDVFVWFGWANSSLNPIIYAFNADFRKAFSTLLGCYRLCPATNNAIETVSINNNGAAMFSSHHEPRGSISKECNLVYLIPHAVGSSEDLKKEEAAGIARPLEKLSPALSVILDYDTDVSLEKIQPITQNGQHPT
Sequence of Beta-1 adrenergic receptor (Homo sapiens) (P08588 whole entry, looked up): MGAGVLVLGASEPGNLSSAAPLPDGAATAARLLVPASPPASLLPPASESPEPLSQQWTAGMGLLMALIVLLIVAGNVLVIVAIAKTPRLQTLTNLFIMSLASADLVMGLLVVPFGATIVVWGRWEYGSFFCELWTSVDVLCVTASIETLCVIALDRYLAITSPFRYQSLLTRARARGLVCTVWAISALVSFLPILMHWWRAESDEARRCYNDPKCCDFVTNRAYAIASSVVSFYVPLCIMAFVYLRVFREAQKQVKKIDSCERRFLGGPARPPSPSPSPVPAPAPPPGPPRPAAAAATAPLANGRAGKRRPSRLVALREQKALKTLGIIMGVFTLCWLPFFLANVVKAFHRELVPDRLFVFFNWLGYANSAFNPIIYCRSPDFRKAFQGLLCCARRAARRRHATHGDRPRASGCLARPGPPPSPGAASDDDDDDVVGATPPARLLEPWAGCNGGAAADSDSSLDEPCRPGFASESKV
Sequence of 5-hydroxytryptamine receptor 6 (Homo sapiens) (P50406 whole entry): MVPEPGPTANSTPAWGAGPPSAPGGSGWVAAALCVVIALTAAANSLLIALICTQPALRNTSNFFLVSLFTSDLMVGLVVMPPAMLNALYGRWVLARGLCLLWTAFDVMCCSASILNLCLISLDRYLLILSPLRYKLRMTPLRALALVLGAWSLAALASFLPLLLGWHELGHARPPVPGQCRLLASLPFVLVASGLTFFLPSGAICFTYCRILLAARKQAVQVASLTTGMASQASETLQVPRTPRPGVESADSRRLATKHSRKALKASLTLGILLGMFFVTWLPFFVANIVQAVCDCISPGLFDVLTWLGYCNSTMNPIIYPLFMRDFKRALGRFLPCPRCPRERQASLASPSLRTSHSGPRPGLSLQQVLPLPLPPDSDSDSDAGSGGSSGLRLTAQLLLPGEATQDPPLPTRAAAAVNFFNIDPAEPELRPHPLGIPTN
Sequence of Translocator protein (Homo sapiens) (P30536 whole entry): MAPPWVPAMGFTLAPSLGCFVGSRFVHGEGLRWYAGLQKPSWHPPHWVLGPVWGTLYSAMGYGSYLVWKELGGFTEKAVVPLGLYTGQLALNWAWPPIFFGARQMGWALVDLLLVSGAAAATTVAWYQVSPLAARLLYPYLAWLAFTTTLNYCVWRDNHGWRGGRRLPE

With Cc1cc(NS(C)(=O)=O)ccc1-n1c(CCC(=O)O)ccc1-c1ccc(-n2ccnc2)cc1 the inhibition [1] was “inactive”, the inhibition [2] was “inactive” and the inhibition [3] was “inactive”. For the same compound, the inhibition [4] was “inactive”, the inhibition [5] was “inactive” and the inhibition [6] was “inactive”. For the same compound, the inhibition [7] was “inactive”, the inhibition [8] was “inactive” and the inhibition [9] was “inactive”. For the same compound, the inhibition [10] was “inactive”, the inhibition [11] was “inactive” and the inhibition [12] was “inactive”. For the same compound, the inhibition [13] was “inactive”, the inhibition [14] was “inactive” and the inhibition [15] was “inactive”. The inhibition [16] was “inactive”, the inhibition [17] was “inactive” and the inhibition [18] was “inactive”. For the same compound, the inhibition [19] was “inactive”, the inhibition [20] was “inactive” and the inhibition [21] was “inactive”. For the same compound, the inhibition [22] was “inactive”, the inhibition [23] was “inactive” and the inhibition [24] was “inactive”. The inhibition [25] was “inactive”, the inhibition [26] was “inactive” and the inhibition [27] was “inactive”. The inhibition [28] was “inactive”, the inhibition [29] was “inactive” and the inhibition [30] was “inactive”. For the same compound, the inhibition [31] was “inactive”, the inhibition [32] was “inactive” and the inhibition [33] was “inactive”. For the same compound, the IC50 (A549) was greater than 150000 nM, the IC50 [34] was 29 nM and the inhibition [35] was “inactive”. The inhibition [36] was “inactive”, the inhibition [37] was “inactive” and the inhibition [38] was “inactive”. The inhibition [39] was “inactive”, the inhibition [40] was “inactive” and the inhibition [41] was “inactive”. The inhibition [42] was “inactive”.

In the case of Cc1cc(NS(C)(=O)=O)ccc1-n1c(CCC(=O)O)ccc1-c1ccc(-n2ccnc2C)s1, the inhibition [1] is reported as “inactive”, the inhibition [2] is reported as “inactive” and the inhibition [3] is reported as “inactive”. For the same compound, the inhibition [4] was “inactive”, the inhibition [5] was “inactive” and the inhibition [6] was “inactive”. The inhibition [7] was “inactive”, the inhibition [8] was “inactive” and the inhibition [9] was “inactive”. The inhibition [10] was “inactive”, the inhibition [11] was “inactive” and the inhibition [12] was “inactive”. For the same compound, the inhibition [13] was “inactive”, the inhibition [14] was “inactive” and the inhibition [15] was “inactive”. The inhibition [16] was “inactive”, the inhibition [17] was “inactive” and the inhibition [18] was “inactive”. The inhibition [19] was “inactive”, the inhibition [20] was “inactive” and the inhibition [21] was “inactive”. For the same compound, the inhibition [22] was “inactive”, the inhibition [23] was “inactive” and the inhibition [24] was “inactive”. The inhibition [25] was “inactive”, the inhibition [26] was “inactive” and the inhibition [27] was “inactive”. The inhibition [28] was “inactive”, the inhibition [29] was “inactive” and the inhibition [30] was “inactive”. The inhibition [31] was “inactive”, the inhibition [32] was “inactive” and the inhibition [33] was “inactive”. The IC50 (A549) was greater than 150000 nM, the IC50 [34] was 43 nM and the inhibition [35] was “inactive”. For the same compound, the inhibition [36] was “inactive”, the inhibition [37] was “inactive” and the inhibition [38] was “inactive”. The inhibition [39] was “inactive”, the inhibition [40] was “inactive” and the inhibition [41] was “inactive”. For the same compound, the inhibition [42] was “inactive”.
